Measured values gathered from unrelated publications.
Organism: Pseudomonas aeruginosa
Observed: microbial growth

CCCCCCC#Cc1cncc(-c2nnc(SCc3ccc([N+](=O)[O-])o3)n2CCCN)c1 — MIC (broth dilution; DSM1128): > 64 µg/mL
C[C@@H](O)[C@H]1C(=O)N2C(C(=O)O)=C(S[C@@H]3CN[C@H](C(=O)N(C)C)C3)[C@H](C)[C@H]12 — MIC (broth dilution; ATCC27853): 0.25 µg/mL
COc1ccc2ccc(O)c(/C=N/[C@H]3CCCC[C@H]3/N=C/c3c(O)cccc3F)c2c1 — MIC (broth dilution): > 40 µM
Cc1ccc2[nH]nc(-c3nnc(Nc4ccc(C)c(C)c4)s3)c2c1 — MIC (ATCC27853): 108 µg/mL
CC(C)c1ccc(/C=C2\N=C(SCC(=O)O)N(c3ccccc3)C2=O)cc1 — MIC (broth dilution; ATCC27 ATCC27853): 12 µg/mL
CO/N=C(\C(=O)N[C@@H]1C(=O)N2C(C(=O)O)=CCS[C@H]12)c1csc(N)n1 — MIC (broth dilution; ATCC27853): 16 µg/mL
COc1ccc2ccc(O)c(/C=N/[C@H]3CCCC[C@H]3/N=C/c3ccc(OCCN4CCCCC4)cc3O)c2c1 — MIC (broth dilution; clinical isolate): > 40 µM
C[C@H]1COc2c(N3CCN(C)CC3)c(F)cc3c(=O)c(C(=O)O)cn1c23 — MIC (ATCC27853; drug-resistant strain): 1 µg/mL
Cc1cc(O)cc(Nc2nnc(-c3n[nH]c4ccc(C)cc34)s2)c1 — MIC (ATCC27853): 147 µg/mL
COc1ccc2ccc(O)c(/C=N/[C@H]3CCCC[C@H]3/N=C/c3ccc(-c4ccccc4)cc3O)c2c1 — MIC (broth dilution): > 40 µM
CN(C)[C@@H]1C(O)=C(C(N)=O)C(=O)[C@@]2(O)C(O)=C3C(=O)c4c(O)cccc4[C@@](C)(O)[C@H]3C[C@@H]12 — MIC (broth dilution; ATCC27853): 16 µg/mL
CCCCCCC#Cc1cncc(-c2nnc(SCc3cc([N+](=O)[O-])cc([N+](=O)[O-])c3)n2CCCN)c1 — MIC (broth dilution; DSM1128): > 64 µg/mL
CC1(C)S[C@@H]2[C@H](NC(=O)[C@H](N)c3ccccc3)C(=O)N2[C@H]1C(=O)O — MIC (broth dilution; ATCC27853): 64 µg/mL
CC[C@H]1OC(=O)[C@H](C)[C@@H](O[C@H]2C[C@@](C)(OC)[C@@H](O)[C@H](C)O2)[C@H](C)[C@@H](O[C@@H]2O[C@H](C)C[C@H](N(C)C)[C@H]2O)[C@](C)(O)C[C@@H](C)CN(C)[C@H](C)[C@@H](O)[C@]1(C)O — MIC (ATCC27853): < 98 µg/mL
CCCCCCC#Cc1cncc(-c2nnc(SCc3cc([N+](=O)[O-])cc([N+](=O)[O-])c3)n2C2CCNCC2)c1 — MIC (broth dilution; DSM1128): > 64 µg/mL
CNC(C)C1CCC(N)C(OC2C(N)CC(N)C(OC3OCC(C)(O)C(NC)C3O)C2O)O1 (stereo not shown) — MIC (broth dilution): 2 µg/mL
Cc1ccc2[nH]nc(-c3nnc(Nc4ccc(Cl)c(Br)c4)s3)c2c1 — MIC (ATCC27853): 254 µg/mL
CCCCCCCCN=c1ccn(CCCCCCCCCCn2ccc(=NCCCCCCCC)cc2)cc1 — MIC (PAO1): 2 µM
Cc1ccc2[nH]nc(-c3nnc(Nc4ccc(F)cc4)s3)c2c1 — MIC (ATCC27853): 63.9 µg/mL
CCCCCCC#Cc1cncc(-c2nnc(SCc3cc(C(F)(F)F)cc(C(F)(F)F)c3)n2CCCN)c1 — MIC (broth dilution; DSM1128): > 64 µg/mL
C[C@H]1[C@H](NC(=O)/C(=N\OC(C)(C)C(=O)O)c2csc(N)n2)C(=O)N1S(=O)(=O)O — MIC (broth dilution; ATCC27853): 2 µg/mL
Cc1ccc2[nH]nc(-c3nnc(Nc4ccc(C(F)(F)F)cc4)s3)c2c1 — MIC (ATCC27853): 126 µg/mL
